Tn6 DDE FP – inhibitors of Tn6 peptide binding to fibrin DD(E), primary screen, biochemical, fluorescence polarization, human fibrin, Tn6 probe | Fibrinogen beta chain (Homo sapiens), P02675 | Fibrin DD(E) TRITC-Tn6 fluorescence polarization displacement | inhibition, % at 8.3 µM | 370,000 tested, 0.21% active | AID 720509, 2013;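 active = inhibition above a per-campaign cutoff: mean of compounds within control limits plus 3 SD, cut at about 15% in these data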;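 note: 0% = median of all compound wells on the plate and 100% = blocking peptide control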
GRK2 aptamer HTS – compounds blocking aptamer binding on GRK2 – biochemical, human GRK2, bead flow cytometry, HTS, primary screen; Beta-adrenergic receptor kinase 1 (Homo sapiens), P25098; FAM-aptamer displacement from GRK2; inhibition of aptamer binding, % at 10 µM; 330,000 tested, 0.59% active; AID 488847, 2010;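 active = inhibition of aptamer binding above 40%, roughly 3 SD of noise, on plates passing a quality check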;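 note: median bead fluorescence of bound FAM aptamer so fluorescent compounds give negative values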
Insulin prom up – insulin promoter activators in MIN6 cells, imaging, high-content screening, mouse beta cells; z-score at 5 µM; MIN6 insulin promoter-GFP reporter; stronger effect = higher value; 190,000 tested, 0.3% active;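 active = z-score above 3 at 5 µM with at least 500 cells counted in the well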
ABCB1 inh – ABCB1 efflux pump inhibitors, primary screen, cell-based, multiplex, flow cytometry, ABCG2 counter-screen; ATP-dependent translocase ABCB1 (Homo sapiens), P08183; CCRF-Adr cells, JC-1 efflux; inhibition, % at 6.6 µM; 190,000 tested, 0.067% active; AID 1326, 2008; in the data active = inhibition above about 40%;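 note: 0% = vehicle and 100% = reference inhibitor; higher value means more JC-1 retained so stronger ABCB1 efflux block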
Target sequence (P08183 whole entry, looked up): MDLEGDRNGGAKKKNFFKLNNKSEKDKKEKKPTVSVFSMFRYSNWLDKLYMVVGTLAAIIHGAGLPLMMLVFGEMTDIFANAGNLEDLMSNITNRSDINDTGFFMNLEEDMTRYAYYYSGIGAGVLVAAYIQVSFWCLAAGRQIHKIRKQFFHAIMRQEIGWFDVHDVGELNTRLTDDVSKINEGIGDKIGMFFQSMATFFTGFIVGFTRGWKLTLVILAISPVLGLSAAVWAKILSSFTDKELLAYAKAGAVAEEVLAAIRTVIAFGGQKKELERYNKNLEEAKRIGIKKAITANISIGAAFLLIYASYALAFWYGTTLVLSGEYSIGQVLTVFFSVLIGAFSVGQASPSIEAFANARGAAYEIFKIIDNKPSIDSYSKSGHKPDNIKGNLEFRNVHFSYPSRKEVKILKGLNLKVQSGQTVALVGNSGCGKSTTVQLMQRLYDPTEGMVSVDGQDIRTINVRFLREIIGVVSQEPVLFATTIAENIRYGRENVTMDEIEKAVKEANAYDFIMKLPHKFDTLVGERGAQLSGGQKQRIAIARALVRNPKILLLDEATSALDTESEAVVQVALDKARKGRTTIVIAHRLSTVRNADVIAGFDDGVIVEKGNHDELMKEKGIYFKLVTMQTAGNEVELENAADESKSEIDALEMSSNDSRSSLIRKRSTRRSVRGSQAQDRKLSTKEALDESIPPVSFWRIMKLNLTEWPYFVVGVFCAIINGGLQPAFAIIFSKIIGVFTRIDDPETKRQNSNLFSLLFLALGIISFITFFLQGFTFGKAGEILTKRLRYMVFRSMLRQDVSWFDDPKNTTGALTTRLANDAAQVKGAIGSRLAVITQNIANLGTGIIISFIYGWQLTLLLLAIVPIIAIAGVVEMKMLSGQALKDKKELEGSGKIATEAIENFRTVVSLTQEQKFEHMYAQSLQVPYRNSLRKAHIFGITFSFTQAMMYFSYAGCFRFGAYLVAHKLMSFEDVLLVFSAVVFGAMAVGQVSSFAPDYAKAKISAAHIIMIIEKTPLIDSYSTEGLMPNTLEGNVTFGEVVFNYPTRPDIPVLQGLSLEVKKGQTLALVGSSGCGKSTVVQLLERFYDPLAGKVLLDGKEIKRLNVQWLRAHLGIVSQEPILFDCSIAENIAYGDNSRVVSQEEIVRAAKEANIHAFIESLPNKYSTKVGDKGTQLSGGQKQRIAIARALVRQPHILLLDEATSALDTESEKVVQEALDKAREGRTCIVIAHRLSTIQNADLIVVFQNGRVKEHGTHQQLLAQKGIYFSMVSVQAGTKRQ
ABCG2 block – ABCG2 efflux pump inhibitors, primary screen, multiplex with ABCB1, IgMXP3 cells, flow cytometry | Broad substrate specificity ATP-binding cassette transporter ABCG2 (Homo sapiens), Q9UNQ0 | JC-1 efflux | inhibition, % at 6.6 µM | 190,000 tested, 0.1% active;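 active = inhibition above 80%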;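 note: 0% = DMSO and 100% = nicardipine control wells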
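material = IgMXP3 (ABCG2) plus far-red-tagged CCRF-Adr (ABCB1) cells | amount = 3 million cells/mL, equal mix of both lines | also added = JC-1 transporter substrate | dosing = one concentration, 6.6 µM final | schedule = 10 min at 25 °C | measured by = flow cytometric JC-1 green MFI at 530 nm | read-out basis = percent efflux inhibition, scaled nicardipine 100% to DMSO 0%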
DDE Tn7 FP inh – inhibitors of Tn7 peptide binding to fibrin DD(E), primary screen, biochemical, fluorescence polarization, human fibrin, Tn7 probe; FP displacement of FITC-Tn7 peptide from fibrin DD(E); 0% = median of compound wells per plate; 370,000 tested, 0.13% active; Fibrinogen beta chain (Homo sapiens), P02675; inhibition, % at 8.3 µM;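 active = inhibition above the mean of compounds falling within the control limits plus 3 SD of them, cut at about 14% in these data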;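 note: 0% = plate median of compound wells and 100% = 10 µM Aha-Tn7 peptide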
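System: human fibrin DD(E); quantity: Fibrin-DD(E) at 2 µM final; also added: fluorescent Tn7 probe at 0.1 µM; compound dosing: single nominal test concentration of 8.3 µM per compound; schedule: 10 min preincubation, 3 h with tracer, room temperature; detection: fluorescence polarization of the labelled Tn7 tracer; repeats: one replicate per compound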
Tn6 DDE ctr – counter-screen for inhibitors of Tn6 peptide binding to fibrin DD(E); shares compounds with Tn6 DDE FP; TRITC-Tn6 fluorescence polarization displacement; 0% = median of compound wells, not DMSO; inhibition, % at 8.3 µM; 680 tested, 2% active; AID 720621;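 active = inhibition above the mean of test compounds lying between the control limits plus 3 SD of those, cut at about 14% in these data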;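 note: 0% = median of compound wells and 100% = wells with Aha-Tn7 blocking peptide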
DDE Tn6 confirm – inhibitors of Tn6 peptide binding to fibrin DD(E), confirmation, biochemical, fluorescence polarization, human fibrin, Tn6 probe. shares compounds with Tn6 DDE FP. FP displacement of TRITC-Tn6 peptide from DD(E); 0% = per-plate median of test wells. inhibition, % at 8.3 µM. 680 tested, 10% active. AID 720631, 2013;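 active = inhibition above the mean of compounds lying within the control limits plus 3 SD, cut at about 16% in these data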;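 note: 100% = high control wells holding a competing inhibitor peptide at 10 µM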
* marks the source's active call; other numbers are inactive results; . = no result shown; + = active, no number. Shown are actives, neighbours in structure and some others; about 0.99% of the full set was active somewhere.

SMILES	Tn6 DDE FP	GRK2 aptamer HTS	Insulin prom up	ABCB1 inh	ABCG2 block	DDE Tn7 FP inh	Tn6 DDE ctr	DDE Tn6 confirm
CN1CCc2c(sc3c2C(=O)NC(c2ccccc2)N3)C1 (centres undefined)	3.1	2.0	1.05	-1.4	16.9	2.7	.	.
CCOc1ccc(OCC)c(S(=O)(=O)n2cnc(C)c2)c1	16.3*	1.0	.	.	.	-3.7	-3.0	-7.6
COC(=O)C1=C(C)N(C)C(=NCc2cc(OC)c(OC)c(OC)c2)NC1c1cccc(Cl)c1 (centres undefined)	0.0	.	.	.	.	12.1	.	.
CC1(C)Cc2c(cnn2-c2ccccc2)C(NC(=O)CCN2CCCC2=O)C1 (centres undefined)	5.8	0.0	.	.	.	-5.8	.	.
CCCCOCCCNC(=S)Nc1ccc(S(=O)(=O)N2CCOCC2)cc1	1.4	2.0	-0.03	.	.	-11.5	.	.
OC(CNC1CCCC1)COc1ccccc1Br (centres undefined)	-6.8	0.0	.	.	.	-0.1	.	.
CCCCN=C(N)NC(=O)OCc1ccccc1	2.5	.	.	.	.	0.4	.	.
Cc1cc(C)c(S(=O)(=O)NCCn2c(C)cc3ccccc32)c(C)c1	55.7*	1.0	0.03	0.3	0.2	-8.1	-3.6	22.8*
Cc1ccc(C(=O)N/C(=C/c2cn(-c3ccccc3)nc2-c2ccccc2)C(=O)O)cc1	5.8	2.0	.	0.0	0.0	0.9	.	.
N#Cc1ccc(NC(=O)CSc2n[nH]c(=O)n2C2CC2)cc1	16.1*	0.0	.	.	.	3.2	3.4	4.3
CC(C)N1CCCCC(NC(=O)c2ccc(F)c(F)c2)C1=O (centres undefined)	1.3	.	.	.	.	-9.1	.	.
COc1cccc2c1C(=O)c1c(O)c3c(c(O)c1C2=O)CC(O)(C(C)=O)CC3OC1CC(N(C)C)C(O)C(C)O1 (centres undefined)	+	.	.	.	.	11.3	-7.3	93.2*
Cc1ccccc1C(=O)Nc1ccc(-c2nc3ccc(C(=O)c4ccccc4)cc3[nH]2)cc1	38.0*	2.0	-0.61	-0.1	-0.6	-1.7	13.8*	21.5*
NS(=O)(=O)c1ccc(NC(=S)NC(=O)/C=C/c2cccs2)cc1	3.5	0.0	-0.33	0.0	-0.2	-2.1	.	.
CC1=CN2C(=N)/C(=C/c3ccc([N+](=O)[O-])o3)C(=O)N=C2S1	20.1*	5.0	.	4.6	-14.2	-5.4	-11.6	-10.4
Cc1cc(C)c2c(N)c(C(=O)Nc3ccccc3Cl)sc2n1	17.6*	.	.	.	.	5.8	-4.7	-6.5
COc1ccc(Cl)c(Cn2c(NCCCO)nc3c2c(=O)n(C)c(=O)n3C)c1	16.5*	1.0	-0.04	0.0	5.4	1.9	-4.5	-4.2
CCCCCC(=O)Nc1ccc2oc(-c3cncc(Br)c3)nc2c1	15.8*	0.0	1.4	0.0	1.7	-0.7	-4.7	-12.9
CC(=O)C1=C(C)Nc2ncnn2C1c1ccccc1F (centres undefined)	3.0	0.0	.	.	.	-5.5	.	.
Cc1cc(N2C(=O)C(=O)/C(=C(/O)c3ccccc3)C2c2cccs2)no1 (centres undefined)	20.8*	1.0	0.01	-0.1	-0.3	7.4	4.7	-1.2
CCCCc1ccc(-c2noc(CCC(=O)NCC)n2)cc1	5.5	.	.	.	.	3.1	.	.
C#CCNC(=O)C[C@H]1C[C@@]2(C(=O)OC)C(=C[C@H](C(C)(C)C)O[C@@H]2C)N(CCCCCCCC)C1=O	-4.6	.	.	.	.	-0.9	.	.

Assay outcomes deposited in PubChem by several laboratories.
